Experiments:
[1] = assay type: in vivo, human; settings: final two-compartment model
How it was run: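 Plasma semaglutide (LC–MS/MS) from 353 subjects in 9 trials with s.c. and i.v. dosing. Mixed-effects two-compartment model with first-order absorption and elimination; i.v. doses treated as a central bolus. Log-normal inter-individual variability on ka, CL, Q, Vc and Vp; (weight/85 kg) exponent on CL, Q, Vc and Vp; product strength (1, 1.34, 3, 10 mg/mL) on ka. Covariates kept at 10% alpha; CWRES >6 excluded; log-additive residual error.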

[2] = assay type: in vivo, human; settings: one-compartment model, 7 multiple-dose trials, s.c.
How it was run: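 Steady-state s.c. plasma data from seven multiple-dose trials, with dose escalation 0.25 > 0.5 > 1.0 mg (one trial to 1.5 mg). One-compartment mixed-effects model parameterised as CL/F, V/F and ka, each with inter-individual variability. […] Log-additive residual error; values with CWRES >6 excluded.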

[3] = ref [6], cited from earlier work
plasma albumin = settings: ref [5]; cited from earlier work
[4] = population PK model; ref [9]; cited from earlier work
[5] = cited from earlier work
[6] = s.c., trial 7 drug product strength
[7] = one-compartment model from phase 3a trials

## CC[C@H](C)[C@H](NC(=O)[C@H](Cc1ccccc1)NC(=O)[C@H](CCC(=O)O)NC(=O)[C@H](CCCCNC(=O)COCCOCCNC(=O)COCCOCCNC(=O)CC[C@H](NC(=O)CCCCCCCCCCCCCCCCC(=O)O)C(=O)O)NC(=O)[C@H](C)NC(=O)[C@H](C)NC(=O)[C@H](CCC(N)=O)NC(=O)CNC(=O)[C@H](CCC(=O)O)NC(=O)[C@H](CC(C)C)NC(=O)[C@H](Cc1ccc(O)cc1)NC(=O)[C@H](CO)NC(=O)[C@H](CO)NC(=O)[C@@H](NC(=O)[C@H](CC(=O)O)NC(=O)[C@H](CO)NC(=O)[C@@H](NC(=O)[C@H](Cc1ccccc1)NC(=O)[C@@H](NC(=O)CNC(=O)[C@H](CCC(=O)O)NC(=O)C(C)(C)NC(=O)[C@@H](N)Cc1cnc[nH]1)[C@@H](C)O)[C@@H](C)O)C(C)C)C(=O)N[C@@H](C)C(=O)N[C@@H](Cc1c[nH]c2ccccc12)C(=O)N[C@@H](CC(C)C)C(=O)N[C@H](C(=O)N[C@@H](CCCNC(=N)N)C(=O)NCC(=O)N[C@@H](CCCNC(=N)N)C(=O)NCC(=O)O)C(C)C [semaglutide]
[1]; 9 trials, body weight 85 kg
  Central volume (Vc): 3.59 L
  Peripheral volume (Vp): 4.10 L
[1]; 95% CI 9–16%
  Higher CL in subjects with type 2 diabetes compared to healthy subjects: 12%
[1]; exponent of (weight/85 kg)
  Body weight effect on Vc and Vp: 0.923
[1]; factor, T2D vs normoglycaemia
  T2D effect on ka: 0.544
[1]; factor, thigh vs abdomen
  Injection site effect on F: 0.883
[1]; [6]
  Drug product strength effects on ka, 3 mg: 0.0526
  Drug product strength effects on ka, 10 mg: 0.139
[1]; s.c., 95% CI 0.80–0.90
  Bioavailability estimated by the final model: 85%
[1]; s.c., 95% CI 0.84–0.92
  Lower bioavailability when using the thigh compared with the abdomen: 12%
[1]; typical subject with T2D, 85 kg
  Total volume of distribution (Vc + Vp): approximately 8 L
[2]; 267 subjects
  Absorption rate constant (ka): 0.0296 h⁻¹
[2]
  Apparent clearance (CL/F), healthy volunteer with body weight of 85 kg: 0.0415 L/h
[3]; [7]
  CL/F for subject with T2D and body weight of 85 kg: 0.0478 L/h
  Total volume/F (V/F): 12.2 L
[3]; phase 3 analysis, CV
  Inter-individual variability in clearance: 12.9%
Plasma albumin
  Bound to plasma albumin: more than 99%

## dulaglutide
[4]
  Greater CL compared to semaglutide: approximately 50%
  Interindividual variability, coefficient of variation (CV) for CL: 40.5%
  Lower volume of distribution compared to semaglutide: 20%
  Slower absorption compared to semaglutide: approximately threefold

## liraglutide
[5]; population PK model, ref [10]
  Elimination compared with semaglutide: much faster elimination
[5]; ref [16]
  Bioavailability after administration in the thigh versus the abdomen: slightly lower
